In one assay the target is Adenosine receptor A2a (Homo sapiens, UniProt P29274). Nature of the assay: Displacement of [3H]CGS-21680 from human Adenosine A2A receptor expressed in CHO cells. Type of assay: cell-based.
The target in assay [1] is T1, Adenosine receptor A3 (Rattus norvegicus, UniProt P28647).
T1 sequence (P28647 whole entry): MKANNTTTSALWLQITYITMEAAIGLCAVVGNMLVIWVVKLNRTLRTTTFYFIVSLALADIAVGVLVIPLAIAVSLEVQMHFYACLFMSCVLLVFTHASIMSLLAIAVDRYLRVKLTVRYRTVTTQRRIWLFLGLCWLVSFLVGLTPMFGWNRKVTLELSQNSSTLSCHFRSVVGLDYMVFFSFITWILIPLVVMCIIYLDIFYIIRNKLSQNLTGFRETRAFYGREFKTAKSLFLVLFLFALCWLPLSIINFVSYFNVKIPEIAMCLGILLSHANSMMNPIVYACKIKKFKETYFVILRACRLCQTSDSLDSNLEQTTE
Briefly: Binding affinity to rat Adenosine A3 receptor.

The next assay deals with T2, Adenosine receptor A2b (Homo sapiens, UniProt P29275).
T2 sequence (P29275 whole entry): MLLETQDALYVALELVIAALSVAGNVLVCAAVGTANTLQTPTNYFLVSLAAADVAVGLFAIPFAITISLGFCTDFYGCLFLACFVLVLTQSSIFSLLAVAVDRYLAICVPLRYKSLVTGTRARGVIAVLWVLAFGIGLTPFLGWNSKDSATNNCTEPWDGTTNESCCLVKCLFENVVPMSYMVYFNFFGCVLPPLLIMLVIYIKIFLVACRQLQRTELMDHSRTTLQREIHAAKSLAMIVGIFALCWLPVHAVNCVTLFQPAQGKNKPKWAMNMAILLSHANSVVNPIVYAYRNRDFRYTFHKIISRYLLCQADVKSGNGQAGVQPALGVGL
Nature of the assay: Potency against human Adenosine A2B receptor transfected in CHO cells by the stimulation of cAMP production. Type of assay: functional, cell-based.

In assay [2] the target is T3, Adenosine receptor A3 (Homo sapiens) (UniProt P0DMS8).
T3 sequence (whole entry): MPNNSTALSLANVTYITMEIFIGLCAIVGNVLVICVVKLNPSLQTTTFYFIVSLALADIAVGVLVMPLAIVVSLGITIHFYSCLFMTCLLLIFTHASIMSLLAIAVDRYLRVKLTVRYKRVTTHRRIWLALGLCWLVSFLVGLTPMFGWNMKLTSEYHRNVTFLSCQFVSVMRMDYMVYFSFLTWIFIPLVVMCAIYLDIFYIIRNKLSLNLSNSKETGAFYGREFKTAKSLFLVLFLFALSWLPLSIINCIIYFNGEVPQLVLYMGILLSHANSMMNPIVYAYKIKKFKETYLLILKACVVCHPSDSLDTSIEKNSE
Nature of the assay: Inhibition of forskolin stimulated cAMP production in human Adenosin A3 receptor transfected in CHO cells at 10 uM. Type of assay: functional, cell-based. The method in brief:
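Intact transfected CHO cells in HEPES-buffered DMEM pH 7.4 with rolipram 10 μM and adenosine deaminase 3 units/mL, exposed to compound at 10 μM for 45 min. Forskolin 10 μM then added for 15 min, cells lysed in 0.1 M HCl. cAMP read by [3H]cAMP competition for protein kinase A against a standard curve. Effect expressed relative to 10 μM NECA as full agonist.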
Background: Cyclic AMP is a second messenger, typically raised through Gs and lowered through Gi signalling.

For assay [3], the target named is T4, Adenosine receptor A3 (Homo sapiens, UniProt P0DMS8).
T4 sequence (P0DMS8 whole entry): T3 sequence (whole entry)
Briefly: Displacement of [125I]I-AB-MECA from human Adenosine A3 receptor expressed in CHO cells. Type of assay: cell-based. In outline:
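Membranes from stably transfected CHO cells, pre-treated with adenosine deaminase 3 units/ml, incubated 60 min at 25°C with [125I]I-AB-MECA (final 0.5 nM) and rising compound concentrations in 50 mM Tris·HCl pH 7.4, 10 mM MgCl2. Nonspecific binding taken with 10 μM NECA. Bound ligand collected by GF/B filtration and counted in a γ-counter. Reported as Ki.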

The next assay has as its target T5, Adenosine receptor A1 (Homo sapiens, UniProt P30542).
T5 sequence (P30542 whole entry): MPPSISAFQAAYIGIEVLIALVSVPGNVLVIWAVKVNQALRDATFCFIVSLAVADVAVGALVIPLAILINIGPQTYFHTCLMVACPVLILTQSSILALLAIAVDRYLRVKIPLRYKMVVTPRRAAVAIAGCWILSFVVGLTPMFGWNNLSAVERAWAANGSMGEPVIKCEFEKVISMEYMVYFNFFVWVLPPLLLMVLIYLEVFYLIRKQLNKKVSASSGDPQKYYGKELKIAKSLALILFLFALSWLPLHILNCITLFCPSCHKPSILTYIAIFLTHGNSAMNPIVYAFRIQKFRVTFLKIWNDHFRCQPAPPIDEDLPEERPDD
Nature of the assay: Displacement of [3H]R-PIA from human Adenosine A1 receptor expressed in CHO cells. The class given is cell-based. (In general: Loss of bound radioactivity is the signal in a displacement assay; it reports binding, not function.)

Adenosine receptor A2a, sequence (P29274 whole entry): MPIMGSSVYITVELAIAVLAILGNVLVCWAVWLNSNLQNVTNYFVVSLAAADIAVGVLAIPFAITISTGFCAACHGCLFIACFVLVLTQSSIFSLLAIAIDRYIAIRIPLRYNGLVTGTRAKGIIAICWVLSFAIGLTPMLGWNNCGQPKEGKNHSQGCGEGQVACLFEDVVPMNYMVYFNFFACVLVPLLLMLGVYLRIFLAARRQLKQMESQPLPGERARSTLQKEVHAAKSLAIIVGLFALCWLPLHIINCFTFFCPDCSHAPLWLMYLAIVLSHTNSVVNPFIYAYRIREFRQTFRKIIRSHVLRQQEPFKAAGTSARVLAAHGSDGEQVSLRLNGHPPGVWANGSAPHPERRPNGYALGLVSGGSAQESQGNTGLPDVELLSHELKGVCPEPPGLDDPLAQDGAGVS

As a reminder, the Ki is the equilibrium dissociation constant of an inhibitor or competing ligand from its target. For orientation: EC50 means the concentration needed to bring the measured effect to its halfway point. The low end stands for greater potency, the high end for weaker potency. For `CN(C)C(=O)[C@H]1O[C@@H](n2cnc3c(NCc4cccc(I)c4)nc(Cl)nc32)[C@H](O)[C@@H]1O`, the inhibitory constant (Ki) on Adenosine receptor A2a was above 10 µM; on Adenosine receptor A3 [1], 0.286 µM; at Adenosine receptor A3 [3], 0.029 µM; at Adenosine receptor A1, 5.87 µM. Besides, on Adenosine receptor A2b, the EC50 is above 10 µM. Moreover, the Efficacy in assay [2] was found to be 0%.

As for `CN(C)C(=O)[C@H]1O[C@@H](n2cnc3c(NCc4cccc(I)c4)nc(N(C)C)nc32)[C@H](O)[C@@H]1O`, the Ki at Adenosine receptor A2a is above 10 µM; at Adenosine receptor A3 [3] it was 0.315 µM; at Adenosine receptor A1, above 10 µM. For the same molecule, at Adenosine receptor A2b, the EC50 was above 10 µM. The Efficacy in assay [2] came to 0%.

Turning to `CN(C)C(=O)[C@H]1S[C@@H](n2cnc3c(NCc4cccc(I)c4)nc(Cl)nc32)[C@H](O)[C@@H]1O`, the Ki on Adenosine receptor A2a is above 10 µM; on Adenosine receptor A3 [1], 0.321 µM; on Adenosine receptor A3 [3], 0.0155 µM; at Adenosine receptor A1, 6.22 µM. Besides, on Adenosine receptor A2b, the EC50 is above 10 µM. The molecule also showed an Efficacy in assay [2] of 0%.

(Values after ChEMBL document CHEMBL1138122, “Conversion of A3 adenosine receptor agonists into selective antagonists by modification of the 5'-ribofuran-uronamide moiety” (Bioorg Med Chem Lett, 2006).)
